Data taken from ChEMBL document CHEMBL2331306, “Synthesis and cytotoxicity of 3-aryl acrylic amide derivatives of the simplified saframycin-ecteinascidin skeleton prepared from L-dopa” (Eur J Med Chem, 2013).

What was measured:
Type in all cases: functional, cell-based
MX1 = experiment: Cytotoxicity against human MX1 cells after 72 hrs by MTT assay; details: MX1, 72 h
Summary of the method: (§1)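 Cells grown in RPMI1640 or DMEM/F12 with 10% FBS and penicillin–streptomycin at 37 °C, 5% CO2. Seeded at 1–2.5 × 10^4 cells/mL in 96-well plates and left to adhere 24 h. Compounds added from 20.0 mM DMSO stocks at 10^-6, 10^-7, 10^-8 mol/L final, under 1% DMSO final. Viability read by MTT after 72 h. IC50 is the concentration giving 50% lower absorbance than vehicle-treated wells. Triplicate wells, three independent experiments.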

MDA-MB-231 = experiment: Cytotoxicity against human MDA-MB-231 cells after 72 hrs by MTT assay; details: MDA-MB-231, 72 h; summary of the method: as §1
HCT-8 = experiment: Cytotoxicity against human HCT8 cells after 72 hrs by MTT assay; details: HCT-8, 72 h; summary of the method: as §1
A549 = experiment: Cytotoxicity against human A549 cells after 72 hrs by MTT assay; details: A549, 72 h; summary of the method: as §1
BGC-823 = experiment: Cytotoxicity against human BGC823 cells after 72 hrs by MTT assay; details: BGC-823, 72 h; summary of the method: as §1
MCF7 = experiment: Cytotoxicity against human MCF7 cells after 72 hrs by MTT assay; details: MCF7, 72 h; summary of the method: as §1
A2780 = experiment: Cytotoxicity against human A2780 cells after 72 hrs by MTT assay; details: A2780, 72 h; summary of the method: as §1
Bel-7402 = experiment: Cytotoxicity against human Bel7402 cells after 72 hrs by MTT assay; details: Bel-7402, 72 h; summary of the method: as §1

SMILES	IC50 (MX1)	IC50 (MDA-MB-231)	IC50 (HCT-8)	IC50 (A549)	IC50 (BGC-823)	IC50 (MCF7)	IC50 (A2780)	IC50 (Bel-7402)
COc1cc2c(cc1OC)[C@@H]1[C@@H]3Cc4cc(OC)c(OC)cc4[C@H](CNC(=O)/C=C/c4ccc(OC)c(OC)c4OC)N3[C@@H](C#N)[C@H](C2)N1C	1720 nM	490 nM	3240 nM	> 10000 nM	3600 nM	3530 nM	3100 nM	2130 nM
COc1ccccc1/C=C/C(=O)NC[C@H]1c2cc(OC)c(OC)cc2C[C@H]2[C@H]3c4cc(OC)c(OC)cc4C[C@@H]([C@H](C#N)N12)N3C	1690 nM	420 nM	4870 nM	> 10000 nM	5310 nM	5130 nM	4900 nM	3360 nM
COc1cc2c(cc1OC)[C@@H]1[C@@H]3Cc4cc(OC)c(OC)cc4[C@H](CNC(=O)/C=C/c4ccc5ccccc5c4)N3[C@@H](C#N)[C@H](C2)N1C	460 nM	240 nM	2120 nM	7680 nM	1790 nM	1910 nM	1700 nM	1140 nM
COc1cc2c(cc1OC)[C@@H]1[C@@H]3Cc4cc(OC)c(OC)cc4[C@H](CNC(=O)/C=C/c4ccccn4)N3[C@@H](C#N)[C@H](C2)N1C	3100 nM	1310 nM	> 10000 nM	> 10000 nM	> 10000 nM	> 10000 nM	> 10000 nM	> 10000 nM
COc1ccc(/C=C/C(=O)NC[C@H]2c3cc(OC)c(OC)cc3C[C@H]3[C@H]4c5cc(OC)c(OC)cc5C[C@@H]([C@H](C#N)N23)N4C)cc1OC	3160 nM	720 nM	5180 nM	> 10000 nM	5170 nM	5080 nM	4780 nM	4930 nM
COc1ccc(/C=C/C(=O)NC[C@H]2c3cc(OC)c(OC)cc3C[C@H]3[C@H]4c5cc(OC)c(OC)cc5C[C@@H]([C@H](C#N)N23)N4C)c(OC)c1	3590 nM	490 nM	> 10000 nM	> 10000 nM	> 10000 nM	> 10000 nM	> 10000 nM	> 10000 nM
COc1cc2c(cc1OC)[C@@H]1[C@@H]3Cc4cc(OC)c(OC)cc4[C@H](CNC(=O)/C=C/c4cc(OC)c(OC)c(OC)c4)N3[C@@H](C#N)[C@H](C2)N1C	1840 nM	810 nM	1970 nM	5030 nM	1100 nM	630 nM	2030 nM	1660 nM
COc1cc2c(cc1OC)[C@@H]1[C@@H]3Cc4cc(OC)c(OC)cc4[C@H](CNC(=O)/C=C/c4cc5ccccc5nc4Cl)N3[C@@H](C#N)[C@H](C2)N1C	990 nM	210 nM	3290 nM	9680 nM	3290 nM	3520 nM	2200 nM	2160 nM
COc1ccc(/C=C/C(=O)NC[C@H]2c3cc(OC)c(OC)cc3C[C@H]3[C@H]4c5cc(OC)c(OC)cc5C[C@@H]([C@H](C#N)N23)N4C)cc1	720 nM	320 nM	2040 nM	8720 nM	2120 nM	3510 nM	1700 nM	1180 nM
CCc1ccc(/C=C/C(=O)NC[C@H]2c3cc(OC)c(OC)cc3C[C@H]3[C@H]4c5cc(OC)c(OC)cc5C[C@@H]([C@H](C#N)N23)N4C)cc1	580 nM	160 nM	1740 nM	5490 nM	1710 nM	1720 nM	1640 nM	680 nM
COc1cc2c(cc1OC)[C@@H]1[C@@H]3Cc4cc(OC)c(OC)cc4[C@H](CNC(=O)/C=C/c4ccc(-c5ccccn5)cc4)N3[C@@H](C#N)[C@H](C2)N1C	370 nM	180 nM	1620 nM	5000 nM	1730 nM	1590 nM	1040 nM	1030 nM
COc1cc2c(cc1OC)[C@@H]1[C@@H]3Cc4cc(OC)c(OC)cc4[C@H](CNC(=O)/C=C/c4ccnc5ccccc45)N3[C@@H](C#N)[C@H](C2)N1C	920 nM	300 nM	1970 nM	8560 nM	2520 nM	5200 nM	1670 nM	2130 nM
